# Measurements reported in ChEMBL document CHEMBL3994569, “Synthesis, anti-varicella-zoster virus and anti-cytomegalovirus activity of quinazoline-2,4-diones containing isoxazolidine and phosphonate substructures” (Eur J Med Chem, 2017).
# pEC50, pIC50: −log10 of the molar value.
# Columns and labels:
# [1] = tested on: Human alphaherpesvirus 3; experiment: Antiviral activity against thymidine kinase deficient Varicella-Zoster virus 07-1 infected in HEL cells assessed as reduction in virus plaque formation; type: functional, cell-based
# In short: (§1)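 Confluent HEL fibroblast cultures were infected with VZV at an input of 100 PFU and incubated with varying compound concentrations. Plaques were counted once plaque formation was complete in untreated infected controls.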
# [2] = tested on: CCRF-CEM; experiment: Anti-proliferative activity against human CEM cells measured after 72 hrs by coulter counter method; type: ADME, cell-based
# In short: (§2)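 Cells at 300,000–500,000 cells/mL, combined 1:1 by volume with compound dilutions, incubated at 37 °C: L1210 for two days, CEM for three days, HeLa for four days. Cells counted by Coulter counter.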
# [3] = tested on: Human alphaherpesvirus 3; experiment: Antiviral activity against thymidine kinase expressing Varicella-Zoster virus OKA infected in HEL cells assessed as reduction in virus plaque formation; type: functional, cell-based, strain Oka vaccine; in short: as §1
# [4] = tested on: HeLa; experiment: Anti-proliferative activity against human HeLa cells measured after 4 days by coulter counter method; type: ADME, cell-based; in short: as §2
# [5] = Cytotoxicity against HEL cells infected with Varicella-Zoster virus assessed as alteration in cell morphology by microscopic method; type: cell-based; details: human, HEL cells infected with Varicella-Zoster virus
# In short: (§3)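 In the HEL cultures used for the antiviral assays, cell morphology was examined microscopically across varying compound concentrations. MCC is the minimum concentration causing a microscopically detectable alteration of cell morphology.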
# [6] = tested on: Cytomegalovirus; experiment: Antiviral activity against Cytomegalovirus Davis infected in HEL cells assessed as reduction in virus plaque formation; type: functional, cell-based
# In short: (§4)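 Confluent HEL fibroblast cultures infected with 100 PFU of HCMV and kept with varying compound concentrations. Plaques scored once plaque formation was complete in untreated infected controls.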
# [7] = tested on: Cytomegalovirus; experiment: Antiviral activity against Cytomegalovirus AD169 infected in HEL cells assessed as reduction in virus plaque formation; type: functional, cell-based; in short: as §4
# [8] = tested on: HMEC-1; experiment: Anti-proliferative activity against HMEC1 cells by coulter counter method; type: ADME, cell-based, Homo sapiens; details: Homo sapiens, HMEC-1
# In short: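 HMEC-1 cells at 300,000–500,000 cells/mL, mixed 1:1 by volume with serial dilutions of test compound, incubated at 37 °C. Cell number counted by Coulter counter.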
# [9] = Cytotoxicity against HEL cells infected with Cytomegalovirus assessed as alteration in cell morphology by microscopic method; type: cell-based; details: human, HEL cells infected with Cytomegalovirus; in short: as §3
# [10] = tested on: L1210; experiment: Anti-proliferative activity against mouse L1210 cells measured after 48 hrs by coulter counter method; type: ADME, cell-based; in short: as §2
# [11] = tested on: HEL; experiment: Cytotoxicity against HEL cells infected with Varicella-Zoster virus assessed as growth inhibition; type: cell-based; details: human, hel
# [12] = tested on: HEL; experiment: Cytotoxicity against HEL cells infected with Cytomegalovirus assessed as growth inhibition; type: cell-based; details: human
# [13] = Cytotoxicity against virus infected HEL cells assessed as alteration in cell morphology by microscopic method; type: cell-based; details: human; in short: as §3
# [14] = Human alphaherpesvirus 3, 07-1, HEL
# [15] = Human alphaherpesvirus 3, strain Oka vaccine, HEL
# [16] = Human betaherpesvirus 5, Davis, HEL
# [17] = Human betaherpesvirus 5, AD169, HEL
Structure (SMILES),"pEC50 [1, 14]","pIC50 ([2]; Homo sapiens, CCRF-CEM, 72 h)","pEC50 [3, 15]","pIC50 ([4]; Homo sapiens, HeLa, 96 h)",MCC [5],"pEC50 [6, 16]","pEC50 [7, 17]",pIC50 [8],MCC [9],"pIC50 ([10]; Mus musculus, L1210, 48 h)",CC50 [11],pEC50 [1],pIC50 ([2]; ccrf-cem),pEC50 [3],pIC50 ([4]; hela),CC50 [12],pEC50 [6],pEC50 [7],pIC50 ([10]; l1210),MCC [13]
CCOP(=O)(OCC)C1CC(Cn2c(=O)n(Cc3ccccc3)c(=O)c3ccccc32)ON1C (mixture of isomers),< 4.00,3.98,< 4.00,4.02,> 100 µM,< 4.00,< 4.00,3.65,100 µM,3.84,–,–,–,–,–,–,–,–,–,–
CCOP(=O)(OCC)C1CC(Cn2c(=O)n(C(=O)c3ccc(F)cc3)c(=O)c3ccccc32)ON1Cc1ccccc1 (mixture of isomers),5.12,3.88,5.13,< 3.60,100 µM,< 4.70,< 4.70,–,20 µM,3.98,12.3 µM,–,–,–,–,–,–,–,–,–
CCOP(=O)(OCC)C1CC(Cn2c(=O)n(Cc3ccc(F)cc3)c(=O)c3ccccc32)ON1C (mixture of isomers),4.60,3.76,4.45,3.80,100 µM,< 4.70,< 4.70,≤ 3.60,100 µM,≤ 3.60,–,–,–,–,–,–,–,–,–,–
CCOP(=O)(OCC)C1CC(Cn2c(=O)n(C(=O)c3ccccc3F)c(=O)c3ccccc32)ON1Cc1ccccc1 (mixture of isomers),4.70,3.80,4.78,≤ 3.60,100 µM,< 4.70,< 4.70,< 3.60,100 µM,3.81,21.4 µM,–,–,–,–,–,–,–,–,–
CCOP(=O)(OCC)C1CC(Cn2c(=O)n(C(=O)c3ccccc3F)c(=O)c3ccccc32)ON1C (mixture of isomers),4.59,–,4.54,< 3.60,> 100 µM,4.20,< 4.00,< 3.60,100 µM,< 3.60,–,–,–,–,–,–,–,–,–,–
CCOP(=O)(OCC)C1CC(Cn2c(=O)n(C(=O)c3cccc(F)c3)c(=O)c3ccccc32)ON1C (mixture of isomers),4.67,–,5.11,< 3.60,> 100 µM,< 4.00,< 4.00,–,100 µM,< 3.60,30 µM,–,–,–,–,–,–,–,–,–
CCOP(=O)(OCC)C1CC(Cn2c(=O)n(C(=O)c3cccc(F)c3)c(=O)c3ccccc32)ON1Cc1ccccc1 (mixture of isomers),5.07,3.78,5.22,–,100 µM,< 4.70,< 4.70,< 3.60,100 µM,3.73,19.3 µM,–,–,–,–,–,–,–,–,–
CCOP(=O)(OCC)C1CC(Cn2c(=O)n(Cc3cccc(F)c3)c(=O)c3ccccc32)ON1C (mixture of isomers),4.57,4.11,5.15,4.07,≥ 100 µM,4.35,< 4.70,3.83,100 µM,3.93,36.8 µM,–,–,–,–,–,–,–,–,–
CCOP(=O)(OCC)C1CC(Cn2c(=O)n(Cc3ccccc3)c(=O)c3ccccc32)ON1Cc1ccccc1 (mixture of isomers; trans),–,–,–,–,–,–,–,–,–,–,–,< 4.70,4.82,< 4.70,4.14,41.7 µM,4.88,≤ 4.84,4.77,–
CCOP(=O)(OCC)[C@@H]1C[C@@H](Cn2c(=O)n(Cc3ccccc3F)c(=O)c3ccccc32)ON1Cc1ccccc1 (relative stereo),< 4.70,4.01,5.40,4.10,20 µM,< 5.40,< 4.70,3.84,20 µM,4.17,–,–,–,–,–,–,–,–,–,–
CCOP(=O)(OCC)[C@H]1C[C@@H](Cn2c(=O)n(C(=O)c3ccccc3)c(=O)c3ccccc32)ON1Cc1ccccc1 (relative stereo),4.97,–,5.07,–,100 µM,< 4.70,< 4.70,< 3.60,100 µM,3.81,16.3 µM,–,–,–,–,–,–,–,–,–
CCOP(=O)(OCC)[C@@H]1C[C@@H](Cn2c(=O)n(Cc3ccccc3F)c(=O)c3ccccc32)ON1C (relative stereo),< 4.70,4.00,< 4.70,4.13,100 µM,4.00,< 4.00,3.72,20 µM,3.71,–,–,–,–,–,–,–,–,–,–
CCOP(=O)(OCC)[C@@H]1C[C@@H](Cn2c(=O)n(C(=O)c3cccc(F)c3)c(=O)c3ccccc32)ON1Cc1ccccc1 (relative stereo),5.07,3.65,5.06,< 3.60,100 µM,< 4.70,< 4.70,< 3.60,20 µM,3.77,9.8 µM,–,–,–,–,–,–,–,–,–
CCOP(=O)(OCC)[C@H]1C[C@@H](Cn2c(=O)n(Cc3ccccc3F)c(=O)c3ccccc32)ON1C (relative stereo),< 4.00,3.74,4.23,3.89,> 100 µM,4.00,< 4.00,≤ 3.60,100 µM,3.69,–,–,–,–,–,–,–,–,–,–
CCOP(=O)(OCC)[C@@H]1C[C@@H](Cn2c(=O)n(C(=O)c3ccc(F)cc3)c(=O)c3ccccc32)ON1Cc1ccccc1 (relative stereo),5.08,3.77,5.12,–,100 µM,< 4.70,< 4.70,≤ 3.60,20 µM,3.91,12.7 µM,–,–,–,–,–,–,–,–,–
CCOP(=O)(OCC)[C@@H]1C[C@@H](Cn2c(=O)n(Cc3cccc(F)c3)c(=O)c3ccccc32)ON1C (relative stereo),< 4.00,4.00,4.25,4.06,> 100 µM,4.20,4.12,3.82,> 100 µM,3.88,–,–,–,–,–,–,–,–,–,–
CCOP(=O)(OCC)[C@@H]1C[C@@H](Cn2c(=O)n(Cc3ccc(F)cc3)c(=O)c3ccccc32)ON1C (relative stereo),< 4.70,4.03,4.17,4.09,10 µM,4.00,< 4.00,3.80,100 µM,3.90,–,–,–,–,–,–,–,–,–,–
CCOP(=O)(OCC)[C@H]1C[C@@H](Cn2c(=O)n(C(=O)c3ccc(F)cc3)c(=O)c3ccccc32)ON1C (relative stereo),4.61,< 3.60,4.58,< 3.60,> 100 µM,< 4.70,< 4.70,< 3.60,100 µM,–,–,–,–,–,–,–,–,–,–,–
CCOP(=O)(OCC)[C@@H]1C[C@@H](Cn2c(=O)n(C(=O)c3ccccc3F)c(=O)c3ccccc32)ON1C (relative stereo),4.47,< 3.60,4.44,–,> 100 µM,4.17,< 4.70,–,100 µM,–,–,–,–,–,–,–,–,–,–,–
CCOP(=O)(OCC)[C@@H]1C[C@@H](Cn2c(=O)n(C(=O)c3cccc(F)c3)c(=O)c3ccccc32)ON1C (relative stereo),4.82,< 3.60,4.78,–,> 100 µM,< 4.70,< 4.70,< 3.60,100 µM,3.64,16.5 µM,–,–,–,–,–,–,–,–,–
CCOP(=O)(OCC)[C@@H]1C[C@@H](Cn2c(=O)n(Cc3ccccc3)c(=O)c3ccccc32)ON1C (relative stereo),< 4.70,3.91,< 4.70,3.92,100 µM,< 4.00,< 4.00,3.63,100 µM,3.85,–,–,–,–,–,–,–,–,–,–
CCOP(=O)(OCC)[C@@H]1C[C@@H](Cn2c(=O)n(C(=O)c3ccccc3)c(=O)c3ccccc32)ON1Cc1ccccc1 (relative stereo),< 4.70,≤ 3.60,5.07,< 3.60,100 µM,< 4.70,< 4.70,–,100 µM,3.81,28.9 µM,–,–,–,–,–,–,–,–,–
Nc1nc2c(ncn2COCCO)c(=O)[nH]1 [ACYCLOVIR],–,–,–,–,> 440 µM,–,–,–,–,–,–,–,–,–,–,–,–,–,–,> 250 µM
O=c1[nH]cc(F)c(=O)[nH]1 [FLUOROURACIL],–,–,–,–,–,–,–,–,–,6.48,–,–,–,–,–,–,–,–,–,–
NC(=O)c1ncn([C@@H]2O[C@H](CO)[C@@H](O)[C@H]2O)n1 [RIBAVIRIN],–,–,–,–,–,–,–,–,–,–,–,–,–,–,–,–,–,–,–,≥ 250 µM
